According to ChEMBL document CHEMBL5257039, “Modulation of AMPA Receptor Gating by the Anticonvulsant Drug, Perampanel” (ACS Med Chem Lett, 2019):
Calls of active or inactive are those of the source. No cut-off for these calls is given here.

Key:
Type in all cases: cell-based
[1] = biological target: T1, Glutamate receptor 3 (Homo sapiens, UniProt P42263); assay: Blockade of whole cell current in GluA3i-G (unknown origin) transfected in HEK293 cells assessed as fractional occupancy at level O1 by measuring ratio at -60 mV in presence of glutamate at 2 uM by whole cell patch clamp assay (RVB = 0.16 +/- 0.059); conditions: filed as negative allosteric modulator
Outline: (§1)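 Single homomeric GluA3i-G channels (flip, G at R/G editing site) were recorded cell-attached for 10–45 min in 5 mM L-glutamate plus 150–200 μM cyclothiazide to block desensitization. Inhibitor at 1 or 2 μM was coapplied with glutamate, and analysis used the steady-state segment. Amplitudes were fitted to closed and O1–O4 conductance levels. Fractional occupancy per level is reported as mean ± SD over 2–3 patches.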

[2] = biological target: T1, Glutamate receptor 3; assay: Blockade of whole cell current in GluA3i-G (unknown origin) transfected in HEK293 cells assessed as fractional occupancy at level O4 by measuring ratio at -60 mV in presence of glutamate at 1 uM by whole cell patch clamp assay (RVB = 0.14 +/- 0.050); conditions: filed as negative allosteric modulator; outline: as §1
[3] = biological target: T1, Glutamate receptor 3; assay: Blockade of whole cell current in GluA3i-G (unknown origin) transfected in HEK293 cells assessed as fractional occupancy at level C by measuring ratio at -60 mV in presence of glutamate at 2 uM by whole cell patch clamp assay (RVB = 0.037 +/- 0.010); conditions: filed as negative allosteric modulator; outline: as §1
[4] = biological target: T1, Glutamate receptor 3; assay: Blockade of whole cell current in GluA3i-G (unknown origin) transfected in HEK293 cells measured at -60 mV in presence of glutamate by whole cell patch clamp assay
Outline: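 Whole-cell GluA3 currents were recorded at Vh −60 mV. Glutamate was applied first, then coapplied with inhibitor. Steady-state responses were normalized to currents in 5 mM glutamate in each of 19 cells, with 3–10 cells per concentration. The concentration–effect curve was fitted assuming simple inhibition.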

[5] = biological target: T1, Glutamate receptor 3; assay: Blockade of whole cell current in GluA3i-G (unknown origin) transfected in HEK293 cells assessed as opening of conductance level O3 measured at -60 mV in presence of glutamate at 2 uM by whole cell patch clamp assay; outline: as §1
[6] = biological target: T1, Glutamate receptor 3; assay: Blockade of whole cell current in GluA3i-G (unknown origin) transfected in HEK293 cells assessed as opening of conductance level O4 measured at -60 mV in presence of glutamate at 1 uM by whole cell patch clamp assay; outline: as §1
[7] = biological target: T1, Glutamate receptor 3; assay: Blockade of whole cell current in GluA3i-G (unknown origin) transfected in HEK293 cells assessed as opening of conductance level O2 measured at -60 mV in presence of glutamate at 1 uM by whole cell patch clamp assay; conditions: filed as negative allosteric modulator; outline: as §1
[8] = biological target: T1, Glutamate receptor 3; assay: Blockade of whole cell current in GluA3i-G (unknown origin) transfected in HEK293 cells assessed as opening of conductance level O2 measured at -60 mV in presence of glutamate at 2 uM by whole cell patch clamp assay; conditions: filed as negative allosteric modulator; outline: as §1
[9] = biological target: T1, Glutamate receptor 3; assay: Blockade of whole cell current in GluA3i-G (unknown origin) transfected in HEK293 cells assessed as opening of conductance level O3 measured at -60 mV in presence of glutamate at 1 uM by whole cell patch clamp assay; outline: as §1
[10] = biological target: T1, Glutamate receptor 3; assay: Blockade of whole cell current in GluA3i-G (unknown origin) transfected in HEK293 cells assessed as fractional occupancy at level C by measuring ratio at -60 mV in presence of glutamate at 1 uM by whole cell patch clamp assay (RVB = 0.037 +/- 0.010); conditions: filed as negative allosteric modulator; outline: as §1
[11] = biological target: T1, Glutamate receptor 3; assay: Blockade of whole cell current in GluA3i-G (unknown origin) transfected in HEK293 cells assessed as fractional occupancy at level O3 by measuring ratio at -60 mV in presence of glutamate at 2 uM by whole cell patch clamp assay (RVB = 0.44 +/- 0.14); conditions: filed as negative allosteric modulator; outline: as §1
[12] = biological target: T1, Glutamate receptor 3; assay: Blockade of whole cell current in GluA3i-G (unknown origin) transfected in HEK293 cells assessed as fractional occupancy at level O2 by measuring ratio at -60 mV in presence of glutamate at 2 uM by whole cell patch clamp assay (RVB = 0.23 +/- 0.051); conditions: filed as negative allosteric modulator; outline: as §1
[13] = biological target: T1, Glutamate receptor 3; assay: Blockade of whole cell current in GluA3i-G (unknown origin) transfected in HEK293 cells assessed as fractional occupancy at level O3 by measuring ratio at -60 mV in presence of glutamate at 1 uM by whole cell patch clamp assay (RVB = 0.44 +/- 0.14); conditions: filed as negative allosteric modulator; outline: as §1
[14] = biological target: T1, Glutamate receptor 3; assay: Blockade of whole cell current in GluA3i-G (unknown origin) transfected in HEK293 cells assessed as opening of conductance level O1 measured at -60 mV in presence of glutamate at 1 uM by whole cell patch clamp assay; conditions: filed as negative allosteric modulator; outline: as §1
[15] = biological target: T1, Glutamate receptor 3; assay: Blockade of whole cell current in GluA3i-G (unknown origin) transfected in HEK293 cells assessed as opening of conductance level O4 measured at -60 mV in presence of glutamate at 2 uM by whole cell patch clamp assay; outline: as §1
[16] = biological target: T1, Glutamate receptor 3; assay: Blockade of whole cell current in GluA3i-G (unknown origin) transfected in HEK293 cells assessed as fractional occupancy at level O2 by measuring ratio at -60 mV in presence of glutamate at 1 uM by whole cell patch clamp assay (RVB = 0.23 +/- 0.051); conditions: filed as negative allosteric modulator; outline: as §1
[17] = biological target: T1, Glutamate receptor 3; assay: Blockade of whole cell current in GluA3i-G (unknown origin) transfected in HEK293 cells assessed as fractional occupancy at level O1 by measuring ratio at -60 mV in presence of glutamate at 1 uM by whole cell patch clamp assay (RVB = 0.16 +/- 0.059); conditions: filed as negative allosteric modulator; outline: as §1
[18] = biological target: T1, Glutamate receptor 3; assay: Blockade of whole cell current in GluA3i-G (unknown origin) transfected in HEK293 cells assessed as opening of conductance level O1 measured at -60 mV in presence of glutamate at 2 uM by whole cell patch clamp assay; conditions: filed as negative allosteric modulator; outline: as §1

T1 sequence (P42263 whole entry): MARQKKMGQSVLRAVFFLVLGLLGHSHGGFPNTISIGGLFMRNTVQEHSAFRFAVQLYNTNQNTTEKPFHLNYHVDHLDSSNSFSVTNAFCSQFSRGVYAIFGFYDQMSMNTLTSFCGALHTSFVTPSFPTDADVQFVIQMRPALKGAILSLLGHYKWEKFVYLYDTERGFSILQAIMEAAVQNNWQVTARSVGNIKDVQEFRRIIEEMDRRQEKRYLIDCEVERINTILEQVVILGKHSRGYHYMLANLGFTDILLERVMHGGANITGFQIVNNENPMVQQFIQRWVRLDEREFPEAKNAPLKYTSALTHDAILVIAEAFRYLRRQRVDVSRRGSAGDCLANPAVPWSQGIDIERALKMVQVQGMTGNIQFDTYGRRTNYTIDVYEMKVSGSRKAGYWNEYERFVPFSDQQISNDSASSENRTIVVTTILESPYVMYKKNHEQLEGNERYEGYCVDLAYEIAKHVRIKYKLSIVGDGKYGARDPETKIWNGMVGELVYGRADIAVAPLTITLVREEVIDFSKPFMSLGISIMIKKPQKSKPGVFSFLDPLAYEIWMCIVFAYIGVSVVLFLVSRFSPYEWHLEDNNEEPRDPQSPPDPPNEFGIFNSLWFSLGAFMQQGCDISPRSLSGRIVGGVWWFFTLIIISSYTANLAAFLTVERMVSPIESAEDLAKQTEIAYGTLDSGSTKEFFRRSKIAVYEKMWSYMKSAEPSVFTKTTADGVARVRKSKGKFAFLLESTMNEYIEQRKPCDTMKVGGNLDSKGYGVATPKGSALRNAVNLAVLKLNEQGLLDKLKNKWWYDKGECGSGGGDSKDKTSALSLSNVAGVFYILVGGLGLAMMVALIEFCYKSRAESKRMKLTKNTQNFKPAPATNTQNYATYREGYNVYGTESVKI

`N#Cc1ccccc1-c1cc(-c2ccccn2)cn(-c2ccccc2)c1=O` [PERAMPANEL] was tested, and the Ratio [1] was 0.49, the Ratio [2] was 0.001 and the Ratio [3] was 0.23. For the same compound, the IC50 [4] was 2100 nM, the Activity [5] was “inactive” and the Activity [6] was “inactive”. The Activity [7] was “Active”, the Activity [8] was “Active” and the Activity [9] was “inactive”. The Ratio [10] was 0.078, the Ratio [11] was 0.015 and the Ratio [12] was 0.25. For the same compound, the Ratio [13] was 0.13, the Activity [14] was “Active” and the Activity [15] was “inactive”. For the same compound, the Ratio [16] was 0.53, the Ratio [17] was 0.3 and the Activity [18] was “Active”.
